Hits are enriched below; roughly 2.3% of the tested compounds scored in any of these assays.
OXTR agonist: agonists of human oxytocin receptor; 320,000 tested, 0.32% active; activation, % at 3 µM; P30559; CHO-OTR cells, Fluo-8 calcium fluorescence; normalized: DMSO 0%, oxytocin 100%;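 active = activation above the mean of all tested compounds plus 3 SD, cutoff set per screening run, cut at about 20% in these data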;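 note: peak over basal fluorescence ratio from a 100 s FLIPR kinetic read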
Target sequence (P30559 whole entry, looked up): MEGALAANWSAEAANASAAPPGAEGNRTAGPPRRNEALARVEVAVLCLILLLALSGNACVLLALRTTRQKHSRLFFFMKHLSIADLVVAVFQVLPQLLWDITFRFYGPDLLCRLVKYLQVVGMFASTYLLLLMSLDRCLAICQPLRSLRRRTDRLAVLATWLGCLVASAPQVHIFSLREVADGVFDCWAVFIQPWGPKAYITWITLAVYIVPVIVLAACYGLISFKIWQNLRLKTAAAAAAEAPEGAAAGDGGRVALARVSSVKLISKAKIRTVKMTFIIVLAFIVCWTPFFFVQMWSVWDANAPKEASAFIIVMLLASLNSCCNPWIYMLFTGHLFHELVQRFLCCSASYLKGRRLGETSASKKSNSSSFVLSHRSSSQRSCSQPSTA
OXTR potentiate: potentiates the human oxytocin receptor response; P30559; CHO-OTR cells, Fluo-8 calcium fluorescence, potentiator mode; 0% = oxytocin EC15, 100% = EC100; activation, % at 3 µM; 320,000 tested, 0.061% active; AID 2445;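 active = activation above that plate's cutoff, the mean activation of tested compounds plus 3 SD, cut at about 6.6% in these data, passing the limit was not always enough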;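 note: 100% uses oxytocin at 75 nM as the full agonist control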
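Measured by – Fluo-8 calcium dye fluorescence · Test system – human OTR in CHO cells · Dosing – one concentration, 3.0 µM compound · Controls – EC15 oxytocin alone as 0%, 75 nM oxytocin as 100% · Evaluation – normalized max/min fluorescence ratio, % activation · Timing – 6 min pre-incubation, 100 s read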
TAAR1 antag: human TAAR1 antagonism | AID 624466 | CHO RD-HGA16 TAAR1, Fluo-8 calcium fluorescence, antagonist | 360,000 tested, 1.5% active | inhibition, % at 3 µM | Q96RJ0;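 active = inhibition above a per-plate cutoff, the mean inhibition of test compounds on that plate plus 3 SD, cut at about 49% in these data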;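 note: 0% = DMSO plus EC80 beta-PEA response and 100% = DMSO alone without agonist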
Target sequence (Q96RJ0 whole entry, looked up): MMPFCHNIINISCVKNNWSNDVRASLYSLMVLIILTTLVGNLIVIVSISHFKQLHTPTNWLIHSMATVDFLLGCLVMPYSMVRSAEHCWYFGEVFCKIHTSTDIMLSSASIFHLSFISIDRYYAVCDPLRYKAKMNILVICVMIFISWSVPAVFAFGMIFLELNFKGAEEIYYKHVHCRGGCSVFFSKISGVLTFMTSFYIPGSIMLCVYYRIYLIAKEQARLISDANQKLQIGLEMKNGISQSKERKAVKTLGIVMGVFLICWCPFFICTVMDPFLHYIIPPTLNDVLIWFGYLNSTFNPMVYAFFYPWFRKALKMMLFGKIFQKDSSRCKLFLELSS
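Test system: CHO RD-HGA16 cells bearing hTAAR1 | Reagent: β-PEA, EC80 | Compound dosing: 3 µM, single point | Schedule: Dye loading 75 min at 37 °C, then 30 min room temperature | Signal: Calcium fluorescence with Fluo-8 | Evaluation: Percent inhibition of PEA-evoked calcium signal, max/basal emission ratio | Control set: DMSO-only wells and EC80 β-PEA-stimulated wells | Repeats: Singlicate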
V1aR counter: activates human V1a receptor in oxytocin agonist counter-screen; CHO-V1R cells, Fluo-8 calcium fluorescence, agonist mode; 0% DMSO, 100% 3 nM vasopressin; P37288; 320,000 tested, 0.25% active; activation, % at 3 µM;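 active = activation above the mean activation of all tested compounds plus 3 SD, per screening run, cut at about 20% in these data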;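 note: signal is peak over basal fluorescence ratio across a 100 second FLIPR read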
TAAR1 agonist: human TAAR1 agonism; AID 624467; Q96RJ0; CHO RD-HGA16 TAAR1, Fluo-8 calcium fluorescence; vehicle wells 0%, saturating PEA agonist 100%; 360,000 tested, 0.99% active; activation, % at 3 µM;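 active = activation above the mean activation of all test compounds in the run plus 3 SD, cut at about 38% in these data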
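test system = CHO RD-HGA16 cells carrying human TAAR1 plus Gα16 | schedule = 17-24 h seeding, 75 min 37 °C dye, 30 min RT | compound dosing = 3 µM single concentration | control set = DMSO and PEA EC100 | replicates = n 1 | signal = Fluo-8 fluorescence, 5 s baseline then 140 s kinetic read | measure = percent activation vs PEA EC100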
TAAR1 ag confirm: confirmation of human TAAR1 agonists; activation, % at 3 µM; shares compounds with TAAR1 agonist; AID 651783; CHO RD-HGA16 TAAR1, Fluo-8 calcium fluorescence; scaled: DMSO 0%, maximal phenethylamine 100%; 2,400 tested, 82% active;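 active = activation above a cutoff set at the run's mean compound activation plus 3 SD, cut at about 39% in these data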
Ga16 nonsel ag: nonselective agonist in parental cells, TAAR1 agonist counter-screen; 2,400 tested, 50% active; activation, % at 3 µM; CHO-Ga16 parental, Fluo-8 calcium fluorescence; normalized to maximal ATP response, DMSO zero; AID 651787; shares compounds with TAAR1 agonist;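 active = activation above the run cutoff, the mean activation over all tested wells plus 3 SD, cut at about 12% in these data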;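 note: 0% = DMSO wells and 100% = maximal ATP response on the peak over basal ratio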
TAAR1 desensitize: human TAAR1 agonist that also desensitizes the receptor. shares compounds with TAAR1 agonist. CHO RD-HGA16 hTAAR1, Fluo-8 calcium, beta-PEA response inhibition. inhibition, % at 3 µM. 2,400 tested, 46% active. AID 651951;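 active = inhibition above the run cutoff, the mean inhibition of all test compounds plus 3 SD, cut at about 49% in these data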;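 note: beta-PEA stimulus applied at its EC80; loss of beta-PEA calcium signal after compound pretreatment read as receptor desensitization; 0% = DMSO with beta-PEA at EC80 and 100% = DMSO alone without agonist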
Ga16 antag count: nonselective Ga16 antagonist in TAAR1 agonist counter-screen | shares compounds with TAAR1 agonist | CHO-Ga16 ATP-induced calcium, Fluo-8 fluorescence | inhibition, % at 3 µM | 2,400 tested, 39% active;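 active = inhibition above the plate's mean compound inhibition plus 3 SD, computed per plate, cut at about 22% in these data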;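 note: 0% = EC80 ATP with DMSO and 100% = DMSO wells without ATP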
Numbers without * were called inactive; . = no result shown; ! = a repeat was not active.

SMILES	OXTR agonist	OXTR potentiate	TAAR1 antag	V1aR counter	TAAR1 agonist	TAAR1 ag confirm	Ga16 nonsel ag	TAAR1 desensitize	Ga16 antag count
O=C(CCC(=O)N(CC(=O)NC1CCCCC1)CC1CCCO1)Nc1nccs1 (centres undefined)	0	-8	15	2	0	.	.	.	.
COc1ccc(CN2C(=S)NC(C)(C)CC2(C)O)cc1 (centres undefined)	0	-2	-4	0	0	.	.	.	.
N#Cc1ccccc1S(=O)(=O)N1CCN(C(=O)c2cc(=O)[nH]c3ccccc23)CC1	-1	-9	18	-1	6	.	.	.	.
O=C(Nc1nccs1)c1ccc2sc([C@H]3C[C@H](O)[C@@H](CO)O3)nc2c1	.	.	-4	.	3	.	.	.	.
Cc1cccc(N2CCN(C(=S)Nc3ccc4nc(N5CCN(C)CC5)cc(C)c4c3)CC2C)c1 (centres undefined)	6	-5	85*	1	93*	103*	44*	94*	35*
COc1ccc(CCN2CCC(Nc3nc4ccccc4n3Cc3ccc(F)cc3)CC2)cc1	45*	-11	30	37*	59*	54*	20*	23	16
COc1ccc(CNC(=O)C(c2ccncc2)N(C(=O)Cc2cccs2)c2cccc(C)c2)cc1 (centres undefined)	-2	-7	12	-1	3	.	.	.	.
O=C(Nc1nnc(-c2cccs2)o1)c1cccc(C(F)(F)F)c1	-2	-9	34	18	90*	45*	51*	19	25*
Cc1sc2nc(CSCC(=O)N(CCC#N)c3ccccc3)[nH]c(=O)c2c1C	0	-10	28	1	0	.	.	.	.
CC(NC(=O)COC(=O)c1cccnc1Cl)C12CC3CC(CC(C3)C1)C2 (centres undefined)	-1	-3	1	0	4	.	.	.	.
O=C(c1ncn(Cc2ccccc2)c1C(=O)N1CCN(c2ccccc2)CC1)N1CCN(c2ccccc2)CC1	0	-8	13	1	10	.	.	.	.
O=c1ccnc(Nc2ccc([N+](=O)[O-])cc2)[nH]1	1	-3	0	1	2	.	.	.	.
COc1ccccc1CCN1C(=S)NC(C)(C)CC1(C)O (centres undefined)	-3	-7	6	-2	51*	74*	0	43	9
CC(C)OCCCNC(=O)c1ccc(NC(=O)C2=CSCCO2)cc1	0	-4	-5	0	3	.	.	.	.
O=C1CC(N2CCN(S(=O)(=O)c3ccccc3F)CC2)C(=O)N1c1ccc(F)cc1F (centres undefined)	2	-4	8	2	1	.	.	.	.
CCCC(C)NC(=S)NC(=O)c1cc(S(=O)(=O)N2CCOCC2)ccc1C (centres undefined)	0	-10	-2	3	6	.	.	.	.
C/C(=N\NC(=O)c1nnn(-c2nonc2N)c1-c1ccc2c(c1)OCO2)c1cccs1	16	-8	96*	7	144*	127*	101*	91*	61*
Cc1ccccc1NC(=O)N1CCc2ccccc2C1	1	-1	0	1	84*	63*	0	17	5
CCC(C)N=CC1=C(O)CC(c2ccccc2)CC1=O (centres undefined)	-1	2	14	0	1	.	.	.	.
O=C(Nc1cccs1)Nc1ccc(Br)cc1F	9	-14	39	8	10	.	.	.	.
COc1cccc(NC(=O)c2nnn(Cc3ccc(Br)cc3F)c2N)c1	27*	-12	53*	29*	59*	76*	32*	59*	36*
C=CCNc1ncnc2c1[nH]c1ccccc12	6	-9	-5	5	3	.	.	.	.
Cn1c(=O)c2cc(NC(=O)NCCc3cccs3)ccc2n1Cc1ccccc1	.	.	21	.	6	.	.	.	.
O=C(Nc1ccc(Cl)cc1C(F)(F)F)c1ccc(Cl)cc1	-3	-15	31	-2	75*	20	-1	19	9
Cc1ccccc1C(=O)N[C@@H](Cc1cccnc1)C(=O)N1CCC[C@H]1C(=O)NCCc1ccccc1Cl	.	.	48	.	41*	84*	19*	84*	4
SMILES	OXTR agonist	OXTR potentiate	TAAR1 antag	V1aR counter	TAAR1 agonist	TAAR1 ag confirm	Ga16 nonsel ag	TAAR1 desensitize	Ga16 antag count
Nn1c(=O)[nH]c2c([nH]c3ccccc32)c1=O	1	-12	-13	0	10	.	.	.	.
O=C(CCNS(=O)(=O)c1ccc(F)c(F)c1)NCCN1CCOCC1	1	3	11	0	2	.	.	.	.
CC(C)NC(=O)CCc1nc2cccnc2n1-c1ccccc1	0	-2	-26	-1	1	.	.	.	.
CCN1C(=O)Cc2cc(S(=O)(=O)NCCc3ccccc3)ccc21	2	-10	-11	2	51*	46*	2	1	7
CC/C(=C(\c1ccccc1)c1ccc(OCCN(C)C)cc1)c1ccccc1	1	-8	-7	2	39*!	46*	42*	27	38*
CC1(c2ccc(OC(F)F)cc2)NC(=O)N(CC(=O)Nc2cccc(F)c2)C1=O (centres undefined)	53*	-16	98*	31*	138*	120*	84*	97*	72*
CCCOc1ccc(C(=O)NNC(=S)NC(=O)c2cccs2)cc1	79*	-12	106*	85*	159*	154*	124*	106*	91*
CC(C)[C@H](NC(=O)c1ccc(Cl)cc1Cl)C(=O)N1CCC[C@H]1C(=O)NCCc1ccccc1Cl	.	.	76*	.	50*	73*	5	92*	5
O=C1CC(NCCc2ccccc2)C(=O)N1CCc1ccccc1 (centres undefined)	1	1	10	2	61*	63*	3	11	14
CC1(C)CCCN(C(=O)c2coc(=O)c(Br)c2)C1	.	.	76*	.	79*	100*	3	95*	6
O=S(=O)(c1ccc(F)cc1)N1CCCc2nc(-c3ccc(Br)cc3)ccc21	.	.	-15	.	-1	.	.	.	.
N#CC(c1ccccc1)c1cnccn1 (centres undefined)	0	-2	14	1	3	.	.	.	.
CCc1nnc(NC(=O)CCC(=O)NCCc2ccccc2)s1	0	-4	-9	0	49*	16	0	-2	7
